Screening data from PubChem BioAssay.
The list is not random: actives were taken first. Their share in the collection is about 2.8%.
T cell HTS: modulators of CD8 T cell-vesicle binding, primary screen, mouse 2C CD8+ T cells, flow cytometry; 330,000 compounds, 0.068% hits; 2C CD8+ T cell-vesicle binding; stronger effect = lower value; AID 2052, 2009; response (vesicle binding), % at 7 µM;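 active = response, share of CD8 T cells binding vesicles, and their 90th percentile fluorescence all below set limits, cut at about 80% in these data, passing the limit was not always enough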;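 also: values below 100% mean blocked vesicle binding to the CD8+ T cells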
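Benchmarks: naked versus QL9-loaded vesicles / Assay system: purified 2C TCR transgenic mouse naive CD8+ T cells / Technique: high-throughput flow cytometry with anti-B7-1 and anti-CD8 staining / Timing: Cell–vesicle co-incubation 1.5 h at 37 °C, staining 20 min on ice / Read-out: percent CD8+ FL2 mean versus row control / Probe or stimulus: QL9-loaded Drosophila micro-vesicles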
NR3A LBD binder: binders of NR3A ligand-binding domain, primary screen, biophysical, differential scanning fluorimetry, uHTS | Glutamate receptor ionotropic, NMDA 3A (GRIN3A) ligand-binding domain | NR3A LBD differential scanning fluorimetry, Tm shift; 0% = protein alone, 100% = glycine-bound protein | Tm shift relative to glycine control, % at 25 µM | 340,000 compounds, 2.5% hits;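 active = melting temperature shift of at least 10% of the positive control shift, at one fixed dose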
GASC-1 inh: inhibitors of GASC-1 histone demethylase, primary screen, biochemical, fluorescence, DELFIA europium; Lysine-specific demethylase 4C (Homo sapiens), Q9H3R0; inhibition, % at 2.35 µM; GST-JMJD2C(1-420) H3K9me3 demethylation; 330,000 compounds, 0.069% hits;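 active = more than half of a compound's replicate wells show inhibition beyond 50%, single wells judged on their own value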;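 also: signal counts dimethyl H3K9 product captured on neutravidin plate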
Rtt109 HAT inh: inhibitors of C. albicans Rtt109/Vps75 HAT, primary screen, biochemical, ThioGlo CoA-SH fluorescence, plate reader | purified Rtt109/Vps75, 4 h | inhibition, % at 34.9 µM | 330,000 compounds, 0.16% hits | AID 540336, 2011;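 active = inhibition of at least 50% in every replicate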
Target sequence (Q5AAJ8 whole entry, looked up): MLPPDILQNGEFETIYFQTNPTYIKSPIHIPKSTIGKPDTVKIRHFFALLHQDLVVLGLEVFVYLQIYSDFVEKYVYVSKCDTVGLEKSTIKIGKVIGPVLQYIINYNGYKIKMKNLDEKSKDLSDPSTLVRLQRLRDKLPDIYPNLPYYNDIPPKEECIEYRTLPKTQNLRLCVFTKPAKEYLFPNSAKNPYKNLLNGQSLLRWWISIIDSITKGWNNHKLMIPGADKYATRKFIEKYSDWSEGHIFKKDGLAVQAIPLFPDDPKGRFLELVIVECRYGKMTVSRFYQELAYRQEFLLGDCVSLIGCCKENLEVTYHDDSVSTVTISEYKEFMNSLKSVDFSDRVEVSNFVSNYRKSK
Large screens that a line does not name were inactive.

C=CC[C@@H](Cc1ccc(F)cc1)C(=O)OC[C@@H]1CCCN1C(=O)[C@H](CC=C)CC(=O)N(CCO)Cc1ccccc1	none
COc1nc(=O)n(C2CCCO2)cc1C (stereo unspecified)	none (no result: T cell HTS, GASC-1 inh)
COc1cccc(Nc2nc3ccc(OC)cc3s2)c1	NR3A LBD binder 29
CCN1CCN(C(=O)CCc2nnc(CCc3ccccc3OC)o2)[C@@H](C)C1=O	none
CSc1ccccc1OCc1cc(C(=O)N2CCC(Oc3cccnc3)CC2)no1	none (no result: NR3A LBD binder)
O=C(/C=C/c1cccc([N+](=O)[O-])c1)Nc1cccc(NC(=O)c2cccs2)c1	NR3A LBD binder 11
C/C(=N\Nc1cc(C)nc(-c2ccccc2)n1)c1cccc([N+](=O)[O-])c1	NR3A LBD binder 17
O=C(Nc1ccc(-n2ccc(C(F)(F)F)n2)cc1)Nc1cccc(Cl)c1	none (no result: NR3A LBD binder)
COc1cc(/C=N/NC(=O)CC#N)cc(Br)c1O	none
O=C(OC(C(=O)Nc1ccc([N+](=O)[O-])cc1Br)c1ccccc1)c1ccccc1 (stereo unspecified)	none
CCCCCCn1c2c(c(=N)c3c1CCC3)CCC2	none
CCCCn1c(N)c(N(Cc2ccccc2OC)C(=O)CN2C(=O)NC3(CCCC3)C2=O)c(=O)[nH]c1=O	none
Oc1ccc(-c2csc(Nc3ccccn3)n2)cc1O	NR3A LBD binder 33
Cc1cccc(N2CC(C(=O)Nc3nnc(SCc4ccccn4)s3)CC2=O)c1 (stereo unspecified)	none
CCC(=O)N/N=C/c1ccc(-c2ccc(Cl)cc2)o1	none
Cc1nc(NC(=O)c2ccccc2)sc1C1(C)CC(c2ccc(OC(F)(F)F)cc2)=NO1 (stereo unspecified)	none (no result: NR3A LBD binder, Rtt109 HAT inh)
COc1cc(/C=N/NC(N)=S)ccc1OCc1ccc(C)cc1	NR3A LBD binder 25.5 (no result: Rtt109 HAT inh)
O=C(NC1CCCCC1)Oc1cc2oc(=O)sc2cc1Br	Rtt109 HAT inh 59
COc1cccc(CNC(=O)C2CCN(S(=O)(=O)N3CCCCC3)CC2)c1	NR3A LBD binder 12.7
CCCCOC(=O)c1ccc(NC(=O)C(=O)NCc2ccncc2)cc1	T cell HTS 0.0
CCC(c1nnnn1CCc1ccccc1)N1CCN(C(=O)c2ccco2)CC1 (stereo unspecified)	none
Clc1nssc1=Nc1ccc(Br)cc1	none (no result: T cell HTS)
Cc1cc(N/N=C/c2ccc(O)cc2)nc(NS(=O)(=O)c2ccccc2)n1	none
O=C(c1cccc(S(=O)(=O)NCc2ccccc2)c1)N1CCCC(C(F)(F)F)C1 (stereo unspecified)	none
Cc1nc2ccc(NC(=O)c3ccc([N+](=O)[O-])cc3[N+](=O)[O-])cc2s1	none
O=C(Nc1cccc(O)c1)c1ccc(NC(=O)c2cccs2)cc1	NR3A LBD binder 36.5
O=C1OCc2ccc(NC(=O)c3c(F)cccc3Cl)cc21	none
COc1ccc2nc3sc(C(=O)NCCN4CCc5ccccc5C4)cc3cc2c1	NR3A LBD binder 19.0
O=C(N/N=C\c1ccc(-c2ccc([N+](=O)[O-])cc2)o1)C1COc2ccccc2O1 (stereo unspecified)	NR3A LBD binder 25.3
C/C(=N\Nc1ccc(C)c(Cl)c1)c1cccnc1	none
CC(C)(C)NC(=O)COC(=O)c1ccccc1NC(=O)c1ccco1	none
Cc1cc(O)c(NC(=O)c2cccc([N+](=O)[O-])c2)cc1C	NR3A LBD binder 17
O=S(=O)(Cc1ccccc1)CS(=O)(=O)Cc1ccccc1	none (no result: T cell HTS, GASC-1 inh)
CC1(C)Nc2ccccc2C(=O)N1c1ccc(Br)cc1	NR3A LBD binder 13
CCOc1cc(/C=C/c2nc3ccccc3c(=O)[nH]2)ccc1O	none
C=CCn1c(C)cc(C(=O)COC(=O)c2n[nH]c(=O)c3ccccc23)c1C	none
O=C(Nc1ccc(NC(=O)c2cccs2)cc1)c1ccccc1	NR3A LBD binder 15.9
COc1ccc(Cn2c(-c3ccccc3C)nc3c(c(=O)c4ccccc4n3C)c2=O)cc1	none
COc1cc(C2c3[nH]c4ccccc4c3CC3COC(=O)N32)cc(OC)c1O (stereo unspecified)	none (no result: T cell HTS, GASC-1 inh)
Cc1c(C(=O)Nc2ccc(C(F)(F)F)cc2)sc2ncn(CC(=O)N3CCN(c4ccccn4)CC3)c(=O)c12	NR3A LBD binder 23
O=C(Nc1cccc([N+](=O)[O-])c1)Nc1ccc2c(c1)CCC2	NR3A LBD binder 34
Cc1cccc(NC(=O)c2ccccc2O)c1C	none
CCc1ccc(NC(=O)C(=O)NCC2CCCN2S(=O)(=O)c2ccccc2)cc1 (stereo unspecified)	none
Nc1nc(CSC(=S)N2CCN(c3ccccc3)CC2)nc(Nc2ccc(F)cc2)n1	NR3A LBD binder 25
CNS(=O)(=O)c1cccc(C(=O)OCC(=O)N2CCc3ccccc3C2)c1	none
Cn1nc(C(F)(F)F)c2cc(C(=O)Nc3ccc(F)cc3)sc21	none
CN1CCN(C(c2ccccn2)c2cc(Cl)c3cccnc3c2O)CC1 (stereo unspecified)	Rtt109 HAT inh 56
O=C(c1ccccc1)N1N=C(c2ccc(F)cc2)CC1c1ccc(F)cc1 (stereo unspecified)	none (no result: T cell HTS, GASC-1 inh)
CCCCCc1cc(=O)c2ccccc2o1	NR3A LBD binder 53 (no result: GASC-1 inh)
CC(Sc1ccc(S(=O)(=O)N2CCCCCC2)cn1)C(N)=O (stereo unspecified)	none (no result: T cell HTS, GASC-1 inh)
O=C(N/N=C/c1ccccc1O)C(=O)N1CCCCCC1	NR3A LBD binder 11
O=C(c1ccco1)N1CCN(Cc2nnc(-c3ccccc3)o2)CC1	NR3A LBD binder 11.7
Cc1ccc(C(=O)N/C(=C/c2ccc(N(C)C)cc2)C(=O)NCC2CCCO2)cc1 (stereo unspecified)	none
COc1cc(NCCCn2cnc3c(OCc4ccccc4)ncnc32)cc(OC)c1OC	none (no result: T cell HTS, GASC-1 inh)
Nc1[nH]c(=O)[nH]c(=O)c1N=Nc1cccc(Cl)c1	NR3A LBD binder 16
O=S(=O)(NCCCCNS(=O)(=O)c1c(F)cccc1F)c1ccc2c(c1)OCCO2	NR3A LBD binder 15
COc1cc2ccccc2cc1C(=O)N(CCN(C)C)c1nc2c(C)cccc2s1	none
O=C(Nc1ccc(Cl)c(Cl)c1)Nc1nnc(-c2ccncc2)s1	NR3A LBD binder 13
Oc1ccccc1/C=N/NC(=S)NC1CC2C=CC1C2 (stereo unspecified)	none
COc1ccc(/C(C)=N/N=C(\C)c2ccc(OC)cc2OC)c(OC)c1	NR3A LBD binder 12
COc1cc(C(=O)NCCc2ccc(S(N)(=O)=O)cc2)ccc1OCc1c(C)noc1C	none
O=C(/C=C/c1ccc(Cl)c([N+](=O)[O-])c1)Nc1ccc(NC(=O)c2ccco2)cc1	NR3A LBD binder 33 (no result: T cell HTS)
Cn1nnnc1SC(C(=O)Nc1cccc(C(F)(F)F)c1)c1ccccc1 (stereo unspecified)	NR3A LBD binder 13
